Data from ChEMBL document CHEMBL4673226, “Development of 5-Aminopyrazole-4-carboxamide-based Bumped-Kinase Inhibitors for Cryptosporidiosis Therapy” (J Med Chem, 2019).
Converted amounts (≈) assume the structure as drawn. The source made the active and inactive calls. The calls are words filed in the database; no cut-off is given here.

Legend:
[1] = Toxicity in mouse assessed as effect on organ parameters at 150 to 300 mg/kg, po QD for 7 days by histological analysis; type: organism-based; settings: in vivo, 168 h, dose 150-300 mg/kg, time 7 day
[2] = system: Cryptosporidium parvum; test: Antimicrobial activity against nano-luciferase-expressing Cryptosporidium parvum infected in IFN-gamma KO B6.129S7-Ifngtm1Ts/J mouse assessed as log reduction of infection at 120 mg/kg, po QD for 5 days beginning on day 6 post infection relative untreated control; type: functional, organism-based; settings: time 5.0 day
[3] = mouse, in vivo, po, 30 mg/kg, 168 h
[4] = system: Cryptosporidium parvum; test: Antimicrobial activity against nano-luciferase-expressing Cryptosporidium parvum infected in IFN-gamma KO B6.129S7-Ifngtm1Ts/J mouse assessed as log reduction of infection at 60 mg/kg, po QD for 5 days beginning on day 6 post infection relative untreated control; settings: time 5.0 day
[5] = Toxicity in human CRL-8155 cells; type: cell-based
[6] = system: Cryptosporidium parvum; test: Antimicrobial activity against nano-luciferase-expressing Cryptosporidium parvum infected in IFN-gamma KO B6.129S7-Ifngtm1Ts/J mouse assessed as log reduction of infection at 30 mg/kg, po BID for 5 days beginning on day 6 post infection relative untreated control; type: functional, organism-based; settings: time 5.0 day
[7] = system: Cryptosporidium parvum; test: Antimicrobial activity against nano-luciferase-expressing Cryptosporidium parvum infected in IFN-gamma KO B6.129S7-Ifngtm1Ts/J mouse assessed as log reduction of infection at 15 mg/kg, po BID for 5 days beginning on day 6 post infection relative untreated control; type: functional, organism-based; settings: time 5.0 day
[8] = Clearance in mouse at 25 mg/kg, po; type: ADME, organism-based; settings: in vivo
[9] = Toxicity in mouse assessed as effect on CBC parameters at 150 to 300 mg/kg, po QD for 7 days; type: organism-based; settings: in vivo, 168 h, dose 150-300 mg/kg, time 7 day
[10] = system: Cryptosporidium parvum; test: Antimicrobial activity against nano-luciferase-expressing Cryptosporidium parvum infected in IFN-gamma KO B6.129S7-Ifngtm1Ts/J mouse assessed as log reduction of infection at 5 mg/kg, po BID for 5 days beginning on day 6 post infection relative untreated control; type: functional, organism-based; settings: time 5.0 day
[11] = Toxicity in mouse at 150 to 600 mg/kg, po; type: organism-based; settings: in vivo, dose 150-600 mg/kg
Summary of the method: (§1)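 Escalating single oral doses were given to mice until toxicity signs appeared. Regimens were 100, 150, 200 and 250 mg/kg, and 150, 200, 300, 400 and 600 mg/kg. Escalation was limited by solubility in the dosing solution.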

[12] = system: Cryptosporidium parvum; test: Antimicrobial activity against nano-luciferase-expressing Cryptosporidium parvum infected in IFN-gamma KO B6.129S7-Ifngtm1Ts/J mouse assessed as log reduction of infection at 60 mg/kg, po BID for 5 days beginning on day 6 post infection relative untreated control; type: functional; settings: time 5 day
[13] = system: HepG2; test: Toxicity in human HepG2 cells; type: cell-based
[14] = Inhibition of Cryptosporidium parvum CDPK1 assessed as reduction in ATP consumption using BioSyntide-2 substrate incubated for 90 mins by luciferase reporter gene assay
[15] = Protein binding in human plasma by dialysis method
[16] = Toxicity in mouse assessed as effect on serum chemistry parameters at 150 to 300 mg/kg, po QD for 7 days; type: organism-based; settings: in vivo, 168 h, dose 150-300 mg/kg, time 7 day
[17] = target: Proto-oncogene tyrosine-protein kinase Src (Homo sapiens, UniProt P12931); test: Inhibition of SRC (unknown origin); type: ADME
Chain of Proto-oncogene tyrosine-protein kinase Src (P12931 2-536 limits assumed): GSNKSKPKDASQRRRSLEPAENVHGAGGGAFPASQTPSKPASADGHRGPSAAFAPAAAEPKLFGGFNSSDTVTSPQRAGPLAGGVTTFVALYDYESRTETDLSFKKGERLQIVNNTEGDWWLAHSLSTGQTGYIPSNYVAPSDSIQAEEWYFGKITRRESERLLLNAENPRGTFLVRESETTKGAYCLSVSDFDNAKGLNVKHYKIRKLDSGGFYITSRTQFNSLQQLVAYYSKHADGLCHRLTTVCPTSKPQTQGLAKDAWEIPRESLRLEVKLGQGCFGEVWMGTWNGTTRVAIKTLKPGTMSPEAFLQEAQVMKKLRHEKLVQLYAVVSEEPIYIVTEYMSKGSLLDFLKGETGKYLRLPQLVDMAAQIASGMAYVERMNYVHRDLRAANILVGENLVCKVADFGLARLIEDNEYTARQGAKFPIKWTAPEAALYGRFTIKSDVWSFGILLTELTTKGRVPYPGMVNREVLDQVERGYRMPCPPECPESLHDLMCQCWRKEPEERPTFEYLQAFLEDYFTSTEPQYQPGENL

[18] = AUC in mouse at 25 mg/kg, po; type: ADME, organism-based; parameters: dose 25 mg/kg; settings: in vivo
[19] = Toxicity in mouse assessed as induction of distress at 150 to 600 mg/kg, po; type: organism-based; settings: in vivo, dose 150-600 mg/kg; summary of the method: as §1
[20] = Toxicity in mouse at 150 to 300 mg/kg, po QD for 7 days; type: organism-based; settings: in vivo, 168 h, dose 150-300 mg/kg, time 7 day
[21] = Protein binding in mouse plasma by dialysis method
[22] = Toxicity in mouse assessed as effect on CBC parameters by measuring lymphocytes counts at 200 mg/kg, po QD for 7 days by histological analysis (reference value: 4060 +/- 1266 ABS/uL); type: organism-based; settings: in vivo, 168 h, time 7 day
[23] = Toxicity in mouse assessed as effect on CBC parameters by measuring white blood cell counts at 200 mg/kg, po QD for 7 days by histological analysis (reference value: […] +/- […] 10^3/uL); type: organism-based; settings: in vivo, 168 h, time 7 day
[24] = Toxicity in mouse at 100 to 200 mg/kg, po QD for 7 days; type: organism-based; settings: in vivo, 168 h, dose 100-200 mg/kg, time 7 day
[25] = Toxicity in mouse assessed as effect on CBC parameters by measuring lymphocytes counts at 100 mg/kg, po QD for 7 days by histological analysis (reference value: 4060 +/- 1266 ABS/uL); type: organism-based; settings: in vivo, 168 h, time 7 day
[26] = Toxicity in mouse assessed as induction of distress at 100 to 400 mg/kg, po; type: organism-based; settings: in vivo, dose 100-400 mg/kg
[27] = Toxicity in mouse assessed as effect on CBC parameters by measuring white blood cell counts at 100 mg/kg, po QD for 7 days by histological analysis (reference value: […] +/- […] 10^3/uL); type: organism-based; settings: in vivo, 168 h, time 7 day
[28] = Toxicity in mouse at 100 to 400 mg/kg, po; type: organism-based; settings: in vivo, dose 100-400 mg/kg
[29] = Toxicity in mouse assessed as induction of organ abnormalities at 100 to 200 mg/kg, po QD for 7 days by histological analysis; type: organism-based; settings: in vivo, 168 h, dose 100-200 mg/kg, time 7 day
[30] = Cardiotoxicity in rat; type: toxicity
[31] = Toxicity in mouse at 100 to 250 mg/kg, po; type: organism-based; settings: in vivo, dose 100-250 mg/kg; summary of the method: as §1
[32] = Toxicity in mouse assessed as induction of lethargy at 250 mg/kg, po QD for 7 days; type: organism-based; settings: in vivo, 168 h, time 7 day
[33] = Plasma concentration in mouse at 100 mg/kg, po QD for 3 days measured on pre dose by LC-MS/MS analysis
[34] = Plasma concentration in mouse at 250 mg/kg, po QD for 7 days measured after 72 hrs by LC-MS/MS analysis
[35] = Plasma concentration in mouse at 100 mg/kg, po QD for 7 days measured after 48 hrs by LC-MS/MS analysis; type: ADME, organism-based; settings: time 7 day
Summary of the method: (§2)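 Multiple-dose oral tolerability study in mice at 100 or 250 mg/kg over 7 days. Plasma was taken 2 h after dose 2, before dose 3, 2 h after dose 5, and 24, 48 and 72 h after dose 7. Drug was quantified by LC-MS/MS. Blood and organs were collected after the final dose.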

[36] = system: Cryptosporidium parvum; test: Antimicrobial activity against nano-luciferase-expressing Cryptosporidium parvum infected in IFN-gamma KO B6.129S7-Ifngtm1Ts/J mouse assessed as log reduction of infection at 30 mg/kg, po QD for 5 days beginning on day 6 post infection relative untreated control; type: functional, organism-based; settings: time 5.0 day
[37] = Plasma concentration in mouse at 100 mg/kg, po QD for 7 days measured after 72 hrs by LC-MS/MS analysis; type: ADME, organism-based; settings: time 7 day; summary of the method: as §2
[38] = Plasma concentration in mouse at 250 mg/kg, po QD for 2 days measured after 2 hrs by LC-MS/MS analysis
[39] = Solubility in pH 2.0 solution; settings: buffer
[40] = Plasma concentration in mouse at 250 mg/kg, po QD for 7 days measured after 48 hrs by LC-MS/MS analysis
[41] = Clearance in mouse at 10 mg/kg, po; type: ADME, organism-based; settings: in vivo
[42] = Plasma concentration in mouse at 250 mg/kg, po QD for 5 days measured after 2 hrs by LC-MS/MS analysis
[43] = Toxicity in mouse assessed as induction of distress at 100 to 250 mg/kg, po; type: organism-based; settings: in vivo, dose 100-250 mg/kg; summary of the method: as §1
[44] = AUC in mouse at 10 mg/kg, po; type: ADME, organism-based; parameters: dose 10 mg/kg; settings: in vivo
[45] = mouse, in vivo, po, 30 mg/kg, 96 h
[46] = Drug level in mouse fecus at 25 mg/kg, po; settings: read-out: Drug uptake, in vivo
[47] = Toxicity in mouse assessed as induction of lack of grooming at 250 mg/kg, po QD for 7 days; type: organism-based; settings: in vivo, 168 h, time 7 day
[48] = Plasma concentration in mouse at 250 mg/kg, po QD for 7 days measured after 24 hrs by LC-MS/MS analysis
[49] = Toxicity in mouse assessed as effect on CBC parameters at 100 to 250 mg/kg, po QD for 7 days; type: organism-based; settings: in vivo, 168 h, dose 100-250 mg/kg, time 7 day
[50] = system: Cryptosporidium parvum; test: Antimicrobial activity against nano-luciferase-expressing Cryptosporidium parvum infected in IFN-gamma KO B6.129S7-Ifngtm1Ts/J mouse assessed as log reduction of infection at 60 mg/kg, po QD for 5 days beginning on day 6 post infection relative untreated control; settings: time 5 day
[51] = system: Cryptosporidium parvum; test: Antimicrobial activity against nano-luciferase-expressing Cryptosporidium parvum infected in IFN-gamma KO B6.129S7-Ifngtm1Ts/J mouse assessed as log reduction of infection at 15 mg/kg, po QD for 5 days beginning on day 6 post infection relative untreated control; type: functional, organism-based; settings: time 5.0 day
[52] = Solubility in pH 6.5 solution; settings: buffer
[53] = Toxicity in mouse assessed as effect on organ parameters at 100 to 250 mg/kg, po QD for 7 days by histological analysis; type: organism-based; settings: in vivo, 168 h, dose 100-250 mg/kg, time 7 day
[54] = Plasma concentration in mouse at 100 mg/kg, po QD for 2 days measured after 2 hrs by LC-MS/MS analysis; type: ADME, organism-based; settings: time 2 day; summary of the method: as §2
[55] = Toxicity in mouse at 100 mg/kg, po QD for 7 days; type: organism-based; settings: in vivo, 168 h, time 7 day
[56] = Plasma concentration in mouse at 250 mg/kg, po QD for 3 days measured on pre dose by LC-MS/MS analysis
[57] = Plasma concentration in mouse at 100 mg/kg, po QD for 5 days measured after 2 hrs by LC-MS/MS analysis; type: ADME, organism-based; settings: time 5 day; summary of the method: as §2
[58] = Toxicity in mouse assessed as effect on serum chemistry parameters at 100 to 250 mg/kg, po QD for 7 days; type: organism-based; settings: in vivo, 168 h, dose 100-250 mg/kg, time 7 day
[59] = Plasma concentration in mouse at 100 mg/kg, po QD for 7 days measured after 24 hrs by LC-MS/MS analysis; type: ADME, organism-based; settings: time 7 day; summary of the method: as §2

## CCOc1ccc2cc(-c3nn(C(C)(C)CCO)c(N)c3C(N)=O)ccc2c1
[1]
  Activity: Non-Toxic
[2]
  Activity: Active
[3]
  Cmax: 0.51 µM
[4]
  Activity: inactive
[5]
  Activity: Non-Toxic
[6]
  Activity: Active
[7]
  Activity: inactive
[8]
  CL/F: 11.1 mL/min
[9]
  Activity: Non-Toxic
[10]
  Activity: inactive
[11]
  Activity: Non-Toxic
[12]
  log reduction: 3.37
[13]
  Activity: Non-Toxic
[14]
  IC50: 2.5 nM
[15]
  PPB: 99%
[16]
  Activity: Non-Toxic
[17]
  IC50: > 10000 nM
[18]
  AUC: 144.5 µmol·min/L
[19]
  Activity: Non-Toxic
[20]
  Activity: Non-Toxic
[21]
  PPB: 94%

## CC(C)(CO)Cn1nc(-c2ccc3cc(OC4CC4)ccc3c2)c(C(N)=O)c1N
[22]
  Activity: 1301 abs/uL
[23]
  Activity: 1.5 10^3 /uL
[24]
  Activity: Non-Toxic
[5]
  Activity: Non-Toxic
[25]
  Activity: 1194 abs/uL
[26]
  Activity: Non-Toxic
[27]
  Activity: 1.5 10^3 /uL
[28]
  Activity: Non-Toxic
[13]
  Activity: Non-Toxic
[29]
  Activity: Non-Toxic

## CCOc1ccc2cc(-c3nn(C(C)(C)C)c(N)c3C(N)=O)cnc2c1
[30]
  Activity: Toxic

## CC(C)(C)n1nc(-c2ccc3cc(OC4CC4)ccc3c2)c(C(N)=O)c1N
[31]
  Activity: Non-Toxic
[32]
  Activity: Toxic
[33]
  concentration at 72 h: 19.9 µM
[34]
  concentration at 168 h: 0.7 µM
[35]
  concentration at 168 h: 4.8 µM
[36]
  Activity: Active
[5]
  Activity: Non-Toxic
[37]
  concentration at 168 h: 0.3 µM
[38]
  concentration at 48 h: 40.1 µM
[39]
  solubility: 83 µM (≈ 30.2 µg/mL)
[40]
  concentration at 168 h: 2.3 µM
[41]
  CL/F: 0.5 mL/min
[42]
  concentration at 120 h: 72.2 µM
[43]
  Activity: Non-Toxic
[44]
  AUC: 9098 µmol·min/L
[45]
  Cmax: 28.8 µM
[46]
  concentration: 0.42 µM
[47]
  Activity: Toxic
[48]
  concentration at 168 h: 24.6 µM
[13]
  Activity: Non-Toxic
[49]
  Activity: Non-Toxic
[50]
  FC: 3.52
[51]
  Activity: inactive
[52]
  solubility: 65 µM (≈ 23.7 µg/mL)
[14]
  IC50: 4.3 nM
[15]
  PPB: 82%
[53]
  Activity: Non-Toxic
[54]
  concentration at 48 h: 36.6 µM
[55]
  Activity: Non-Toxic
[56]
  concentration at 72 h: 36.1 µM
[17]
  IC50: > 10000 nM
[57]
  concentration at 120 h: 49.2 µM
[58]
  Activity: Non-Toxic
[59]
  concentration at 168 h: 26.4 µM
[21]
  PPB: 95%
